Experimental findings from ChEMBL document CHEMBL3120122, “Highly potent HCV NS4B inhibitors with activity against multiple genotypes” (J Med Chem, 2014) are described below.

Data set [1] concerns Hepatitis C virus. The data set can be described thus: Antiviral activity against HCV Con1 expressing wild type NS4B infected in human HuH7 cells assessed as inhibition of viral RNA replication after 3 days by dual-glo luciferase reporter gene assay. The format is functional, organism-based, Hepacivirus hominis. Particulars: isolate Con1, Huh-7, 72 h. Summed up: (§1)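 Measured in HCV replicon assays, not infection, using genotype 1a, 1b and 2a (JFH) replicons; the read-out is inhibition of replicon replication.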
For orientation: In a reporter assay the amount or activity of a reporter protein is the signal.

Data set [2] in a line: Lipophilicity, log D of the compound at pH 7.4 by chromatographic analysis. Format: physicochemical. Conditions: buffer.
Data set [3] concerns Hepatitis C virus. Briefly: Antiviral activity against HCV Con1 expressing NS4B H94N mutant infected in human HuH7 cells assessed as inhibition of viral RNA replication after 3 days by dual-glo luciferase reporter gene assay. Format: functional, organism-based, Hepacivirus hominis. Conditions: isolate Con1, Huh-7, 72 h. Summed up: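 Tested in the HCV genotype 1b replicon assay carrying the NS4B H94N substitution, alongside the matched 1a, 1b and 2a-JFH replicon screens.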

Data set [4] is described as follows: Cytotoxicity against human HuH7 cells. Format: cell-based, Huh-7.
Data set [5] deals with Hepatitis C virus. The data set can be described thus: Antiviral activity against HCV JFH-1 expressing NS4B infected in human HuH7 cells assessed as inhibition of viral RNA replication after 3 days by dual-glo luciferase reporter gene assay. The format is functional, organism-based, Hepacivirus hominis. Conditions: JFH-1, Huh-7, 72 h.
The subject of data set [6] is Hepatitis C virus. Briefly: Antiviral activity against HCV genotype 2b expressing full length NS4B infected in human HuH7 cells assessed as inhibition of viral RNA replication after 3 days by dual-glo luciferase reporter gene assay. The format is functional, organism-based, Hepacivirus hominis. Conditions: Huh-7, 72 h.
Data set [7] deals with Hepatitis C virus. The data set can be described thus: Antiviral activity against HCV H77 expressing wild type NS4B infected in human HuH7 cells assessed as inhibition of viral RNA replication after 3 days by dual-glo luciferase reporter gene assay. Particulars: genotype 1a H77, Huh-7, 72 h. Format: functional, organism-based, Hepacivirus hominis. Summed up:
as §1

Data set [8] relates to Hepatitis C virus. Briefly: Antiviral activity against HCV S52 expressing NS4B infected in human HuH7 cells assessed as inhibition of viral RNA replication after 3 days by dual-glo luciferase reporter gene assay. The format is functional, organism-based, Hepacivirus hominis. Conditions: S52, Huh-7, 72 h.
The nature of data set [9]: Selectivity ratio of EC50 for HCV JFH-1 expressing NS4B to EC50 for HCV Con1 expressing wild type NS4B. Format: functional.
In data set [10] the test system is Hepatitis C virus. Briefly: Antiviral activity against HCV ED43 expressing NS4B infected in human HuH7 cells assessed as inhibition of viral RNA replication after 3 days by dual-glo luciferase reporter gene assay. Conditions: ED43, Huh-7, 72 h. Format: functional, organism-based, Hepacivirus hominis.
Data set [11] in a line: Intrinsic clearance in rat liver microsomes at 3 uM after 1 hr in presence of NADPH and UDP-glucuronic acid. Format: ADME. Conditions: read-out: CLH (converted).
Data set [12] concerns Hepatitis C virus. The data set can be described thus: Antiviral activity against HCV genotype 6a expressing NS4B infected in human HuH7 cells assessed as inhibition of viral RNA replication after 3 days by dual-glo luciferase reporter gene assay. The format is functional, organism-based, Hepacivirus hominis. Conditions: Huh-7, 72 h.
The nature of data set [13]: Half life in iv dosed Sprague-Dawley rat administered as 30 mins infusion. Particulars: in vivo. Format: ADME, organism-based.
Data set [14] in a line: Intrinsic clearance in human liver microsomes at 3 uM after 1 hr in presence of NADPH and UDP-glucuronic acid. The format is ADME. Conditions: read-out: CLH (converted). (In general: Liver microsomes are vesicles of endoplasmic reticulum, rich in cytochrome P450 enzymes.)
For data set [15], the system named is Hepatitis C virus. Briefly: Antiviral activity against HCV Con1 expressing NS4B H94S mutant infected in human HuH7 cells assessed as inhibition of viral RNA replication after 3 days by dual-glo luciferase reporter gene assay. The format is functional, organism-based, Hepacivirus hominis. Particulars: isolate Con1, Huh-7, 72 h.
The nature of data set [16]: Volume of distribution at steady state in iv dosed Sprague-Dawley rat administered as 30 mins infusion. The format is ADME, organism-based. Conditions: in vivo, read-out: Vdss.
The nature of data set [17]: Oral bioavailability in Sprague-Dawley rat. Format: ADME, organism-based. Conditions: in vivo.
A short description of data set [18]: Clearance in iv dosed Sprague-Dawley rat administered as 30 mins infusion. Format: ADME, organism-based. Conditions: in vivo.
Data set [19] has as its system Hepatitis C virus. Briefly: Selectivity ratio of EC50 for HCV Con1 expressing NS4B H94N mutant to EC50 for HCV Con1 expressing wild type NS4B. The format is functional, Hepacivirus hominis, isolate Con1.
The nature of data set [20]: Displacement of tritium labeled (R)-6-cyclopropyl-4-methyl-N-(morpholin-3-ylmethyl)-8-(trifluoromethyl)quinoline-2-carboxamide from recombinant HCV genotype 1b C-terminal His6-tagged NS4B expressed in baculovirus infected insect SF9 cells after overnight incubation by scintillation proximity assay. The arrangement: species or system Hepatitis C virus subtype 1b.

pEC50, pKd: −log10 of the molar value.

As for `Cc1cc(-c2nnc(N[C@H]3C[C@@H](O)C3)o2)nc2c(C(C)(C)C)cc(OCC(F)(F)F)cc12`, the pEC50 is 8.89 in the data set with Hepatitis C virus [1], 7.39 in the data set with Hepatitis C virus [3] and 6.68 with Hepatitis C virus [5]. The chromatographic logD in [2] was 3.4. For the same compound, the CC50 in [4] came out at 10800 nM.

As to `Cc1cc(-c2nnc(N[C@@H]3CCC[C@H](O)C3)o2)nc2c(C(C)(C)C)cc(OCC(F)(F)F)cc12`, the pEC50 in the data set on Hepatitis C virus [6] was 9.05; in the data set on Hepatitis C virus [1], 9.49; in the data set on Hepatitis C virus [7], 10.05; in the data set on Hepatitis C virus [8], 7.52; with Hepatitis C virus [3] it was 8.26; in the data set on Hepatitis C virus [10], 8.82. Besides, the pEC50 in the data set on Hepatitis C virus [5] was 7.02. In [2], this compound gave a chromatographic logD of 4. In addition, the Ratio EC50 in [9] was 300. This compound also came in with a CC50 in data set [4] of 20900 nM.

As for `Cc1cc(-c2nnc(NCC3OCCO3)o2)nc2c(C(C)(C)C)cc(NCC(F)(F)F)cc12`, the pEC50 in the data set on Hepatitis C virus [1] is 9.82; in the data set with Hepatitis C virus [3], 8.37; in the data set with Hepatitis C virus [5], 5.96. Moreover, the chromatographic logD in data set [2] came to 3.6. The compound further yielded a 50% cytotoxic concentration (CC50) in data set [4] of 16000 nM.

For `Cc1cc(-c2nnc(N[C@@H]3CCC[C@H](O)C3)o2)nc2c(C(C)(C)C)cc(NCC(F)(F)F)cc12`, the CLint scaled at 3 µM is 4 mL/min/kg in [11] and 3.67 mL/min/kg in data set [14]. The pEC50 with Hepatitis C virus [6] is 9.22; in the data set with Hepatitis C virus [1] it was 10.05; in the data set with Hepatitis C virus [7] it was 10.10; with Hepatitis C virus [8], 8.43; with Hepatitis C virus [3], 9.22; in the data set with Hepatitis C virus [10], 9.05. Besides, the results for the pEC50 with Hepatitis C virus [12], with Hepatitis C virus [15] and in the data set with Hepatitis C virus [5] were 8.51, 9.47 and 8.52, respectively. The chromatographic logD in [2] was found to be 3.6. Also, in data set [9], the Ratio EC50 worked out at 30. The compound also had a CC50 in data set [4] of 6250 nM. The compound further showed a half-life in [13] of 11 h. For the same compound, the Vd in [16] was 2.4 L/kg. In [17], this compound came in with a bioavailability of 88%. In [18], this compound showed a clearance of 10.8 mL/min/kg.

With `Cc1cc(-c2nnc(NC3CCCC3)o2)nc2c(C(C)(C)C)cc(OCC(F)(F)F)cc12`, the pEC50 in the data set on Hepatitis C virus [1] was 9.20; in the data set on Hepatitis C virus [3], 7.46; in the data set on Hepatitis C virus [5], 5.52. This compound also came in with a chromatographic logD in data set [2] of 4.9.

`COc1cc(C(F)(F)F)c2nc(-c3nnc(NCC4OCCO4)o3)cc(C)c2c1`: the pEC50 in the data set on Hepatitis C virus [1] was 7.49; in the data set with Hepatitis C virus [3] it was 6.14. In data set [2], this compound displayed a chromatographic logD of 3.4. In [4], this compound returned a CC50 of 50000 nM.

`Cc1cc(-c2nnc(N[C@H]3CCC[C@@H](O)C3)o2)nc2c(C(C)(C)C)cc(NCC(F)(F)F)cc12`: in the data set with Hepatitis C virus [5], the pEC50 was 6.70.

For the compound `Cc1cc(-c2nnc(NC3CCCC3)o2)nc2c(C(C)(C)C)cc(NCC(F)(F)F)cc12`, the pEC50 with Hepatitis C virus [1] is 9.82; in the data set on Hepatitis C virus [3], 8.28; with Hepatitis C virus [5] it was 6.28. The same compound gave a chromatographic logD in data set [2] of 4.6. Besides, it took 15800 nM to reach half-maximal cytotoxicity in [4] (CC50).

`Cc1cc(-c2nnc(NCC3OCCO3)o2)nc2c(C(C)(C)C)cc(OCC(F)(F)F)cc12`: the “Ratio EC50” value in the data set with Hepatitis C virus [19] worked out at 42; in data set [9], 2720. Moreover, the pEC50 with Hepatitis C virus [1] was 8.89; with Hepatitis C virus [7] it was 9.05; in the data set on Hepatitis C virus [3], 7.27; in the data set with Hepatitis C virus [5], 5.45. This compound displayed a chromatographic logD in data set [2] of 3.9. For the same compound, the pKd in data set [20] is 7.51. In data set [4], this compound showed a CC50 of 20400 nM.

`Cc1cc(-c2nnc(N[C@H]3C[C@H](O)C3)o2)nc2c(C(C)(C)C)cc(OCC(F)(F)F)cc12`: the figures for the pEC50 in the data set with Hepatitis C virus [1], in the data set on Hepatitis C virus [3] and in the data set on Hepatitis C virus [5] were 8.46, 6.15 and 5.28, respectively. For the same compound, the cytotoxic concentration (CC50) in data set [4] is 25900 nM.

On to `Cc1cc(-c2nnc(NCC3OCCO3)o2)nc2c(C(F)(F)F)cc(OCC(F)(F)F)cc12`, for which the values for the pEC50 in the data set with Hepatitis C virus [1], in the data set with Hepatitis C virus [3] and in the data set with Hepatitis C virus [5] were 8.30, 6.69 and 4.81, respectively. The same compound registered a chromatographic logD in data set [2] of 3.6. In addition, half-maximal cytotoxicity in data set [4] (CC50) was put at 26600 nM.

Regarding `Cc1cc(-c2nnc(N[C@H]3C[C@](O)(C(F)F)C3)o2)nc2c(C(C)(C)C)cc(NCC(F)(F)F)cc12`, the CLint scaled at 3 µM in data set [11] was 3.67 mL/min/kg; in data set [14], 3.33 mL/min/kg. Moreover, the pEC50 was 9.80 in the data set with Hepatitis C virus [6]; 10.10 with Hepatitis C virus [1]; 10.30 in the data set with Hepatitis C virus [7]; 8.64 in the data set with Hepatitis C virus [8]; 9.13 with Hepatitis C virus [3]; 9.12 in the data set with Hepatitis C virus [10]. In addition, the pEC50 is 8.36 in the data set with Hepatitis C virus [15] and 7.60 in the data set on Hepatitis C virus [5]. The chromatographic logD in [2] is 3.7. The Ratio EC50 in data set [9] turned out to be 312. This compound also displayed a CC50 in [4] of 5440 nM. In [13], this compound showed a half-life of 5.2 h. Also, in data set [16], the Vd worked out at 5 L/kg. For the same compound, the bioavailability in [17] came to 25%. Further, the clearance in [18] is 14.5 mL/min/kg.

As to `Cc1cc(-c2nnc(Nc3ccccc3)o2)nc2c(C(F)(F)F)cc(-c3ccccc3)cc12`, the CLint scaled at 3 µM is 11.7 mL/min/kg in data set [11] and 7.67 mL/min/kg in data set [14]. Moreover, the results for the pEC50 in the data set with Hepatitis C virus [1] and with Hepatitis C virus [5] were 8.23 and under 4.70, respectively. Moreover, the chromatographic logD in data set [2] was determined as 5.6. This compound registered a CC50 in data set [4] of 86400 nM. Also, in data set [13], the half-life was 2.3 h. The Vd in [16] is 1.8 L/kg. The same compound gave a clearance in data set [18] of 17.5 mL/min/kg.

For the compound `Cc1cc(-c2nnc(N[C@H]3C[C@](O)(C(F)F)C3)o2)nc2c(C(C)(C)C)cc(OCC(F)(F)F)cc12`, the pEC50 was 9.49 in the data set with Hepatitis C virus [1], 8.47 in the data set with Hepatitis C virus [3] and 6.16 in the data set with Hepatitis C virus [5]. Further, the chromatographic logD in data set [2] stood at 4.1. The midpoint of cytotoxicity in [4], the CC50, lay at 6240 nM.

A word on the pEC50: it is the EC50 on a negative log10 scale, so that one unit is a factor of ten. As a reminder, the chromatographic logD is lipophilicity estimated from chromatographic retention. The low end stands for a more hydrophilic compound, the high end for a more lipophilic compound. As a reminder, the CC50 is the concentration that lowers cell viability or growth by half. A low value points to harm at low concentration. As a reminder, the half-life is how long it takes for the measured level to halve. Lower therefore signals fast loss. One may read the bioavailability as the share of a dose that reaches the circulation, judged against a reference dose that is usually intravenous. A higher bioavailability goes with much systemic uptake. What is called clearance is the rate of elimination divided by the concentration. Read a low clearance as inefficient removal. The pKd is the Kd on a negative log10 scale, so that one unit is a factor of ten.
